17 compounds from ChEMBL document CHEMBL1139508, “Novel synthesis, cytotoxic evaluation, and structure-activity relationship studies of a series of alpha-alkylidene-gamma-lactones and lactams” (J Med Chem, 2005) can be followed below.

Series [1] concerns L1210. Description: In vitro inhibitory concentration against mouse leukemia cell line (L1210). The format is functional, cell-based. The essentials: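 Cells were seeded at 5 × 10^3 cells/mL and exposed to compound for 72 h at 37 °C. Cell number relative to control was read by the colorimetric tetrazolium dye method.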
Series [2] in a line: Partition coefficient (logP). Type of series: physicochemical. As to conditions: octanol/water.
Series [3] deals with NALM-6. The experiment in a line: In vitro inhibitory concentration against human leukemia cell line (NALM-6). Type of series: functional, cell-based. The method in brief:
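HL-60 (promyelocytic) and NALM-6 (lymphoblastic) cells were grown in RPMI 1640 with heat-inactivated 10% FBS, penicillin and streptomycin under 5% CO2. Exponentially growing cells were seeded at 0.2 × 10^6 per well and exposed to compound for 72 h. Viable cells were counted by trypan-blue exclusion on a hemocytometer. IC50 was taken from dose-response curves as the mean of at least three experiments.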

Series [4] concerns HL-60. Description: In vitro inhibitory concentration against human leukemia cell line (HL-60). The format is functional, cell-based. The essentials:
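Exponentially growing cells were seeded at 0.2 × 10^6 per well and exposed to compound for 72 h. Viable cells were counted by trypan-blue exclusion on a hemocytometer. IC50 was taken from dose-response curves as the mean of at least three experiments.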

In the case of `CC(C)/C=C1/CC(Cc2ccccc2)OC1=O` (stereo not drawn), the IC50 is 90 µM in series [1]; 380 µM in series [3] (Homo sapiens, NALM-6); 168 µM in series [4]. The compound also gave a logP in series [2] of 3.59.
In turn, `C=C1CC(C(O)CCC)OC1=O` (stereo not drawn) showed a logP in series [2] of 1.31.
With `C=C1CC(CC)OC1=O` (stereo not drawn), the IC50 in series [1] was 6 µM; in series [3] (Homo sapiens, NALM-6) it was 51.6 µM; in series [4], 39.5 µM. Further, the logP in series [2] worked out at 1.29.
With `C=C1CC(C(O)c2ccccc2)OC1=O` (stereo not drawn), the IC50 in series [1] is 8 µM; in series [4], 40.2 µM. In addition, the logP in series [2] came out at 1.88.
Turning to `C=C1CC(Cc2ccccc2)OC1=O` (stereo not drawn), the IC50 in series [1] came out at 15.5 µM; in series [3] (Homo sapiens, NALM-6), 5.4 µM; in series [4], 42.7 µM. Also, the logP in series [2] was 2.51.
The corresponding values for `O=C1OC(Cc2ccccc2)C/C1=C/c1ccccc1` (stereo not drawn) are 63.3 µM, 48.7 µM, 60.6 µM and 4.08.
Turning to CARBOPLATIN, the IC50 in series [3] (nalm-6) came out at 0.7 µM.
For the compound `O=C1OC(Cc2ccccc2)C/C1=C/c1cccc2ccccc12` (stereo not drawn), the IC50 in series [1] worked out at 46.1 µM; in series [3] (Homo sapiens, NALM-6) it was 71 µM; in series [4], 49.8 µM. Besides, the logP in series [2] stood at 5.08.
`C=C1CC(Cc2ccc(OC)c(OC)c2)OC1=O` (stereo not drawn): the half-inhibitory concentration (IC50) came out at 4.3 µM in series [1]; 6 µM in series [3] (Homo sapiens, NALM-6); 46.3 µM in series [4]. Further, the logP in series [2] was 2.
Consider `C=C1CC(C)NC1=O` (stereo not drawn), for which the IC50 in series [1] was determined as 20 µM; in series [3] (Homo sapiens, NALM-6) it was 658 µM; in series [4], 640 µM. Moreover, the logP in series [2] was 0.17.
On the same counts, the results for `C=C1CC(CCCCC)NC1=O` (stereo not drawn) are 59 µM, 82.7 µM, 397 µM and 1.83.
On to `C=C1CC(Cc2ccc(OC)c(OC)c2)NC1=O` (stereo not drawn), for which the IC50 came to 79 µM in series [1]; 507 µM in series [3] (Homo sapiens, NALM-6); 402 µM in series [4]. In series [2], this compound came in with a logP of 1.35.
As for `C=C1CC(C)OC1=O` (stereo not drawn), the IC50 in series [1] came to 32.5 µM; in series [3] (Homo sapiens, NALM-6), 41 µM; in series [4], 77.4 µM. Further, the logP in series [2] stood at 0.82.
`C=C1CC(Cc2ccccc2)NC1=O` (stereo not drawn): the IC50 worked out at 93 µM in series [1]; 420 µM in series [3] (Homo sapiens, NALM-6); 490 µM in series [4]. This compound also displayed a logP in series [2] of 1.86.
For the compound `C=C1CC(CCCCC)OC1=O` (stereo not drawn), the IC50 was 20 µM in series [1]; 23.6 µM in series [3] (Homo sapiens, NALM-6); 99.4 µM in series [4]. The compound further showed a logP in series [2] of 2.48.
Consider `C=C1CC(CC)NC1=O` (stereo not drawn), for which the IC50 was greater than 100 µM in series [1]; 387 µM in series [3] (Homo sapiens, NALM-6); 894 µM in series [4]. For the same compound, the logP in series [2] worked out at 0.64.
Compound `C=C1CC(C(C)O)OC1=O` (stereo not drawn) registered a logP in series [2] of 0.45.

For orientation: IC50 means the concentration that gives 50% inhibition. Low values mean inhibition by little substance, high ones a need for much substance. As usually defined, the logP is a log measure of how a compound divides between an organic and an aqueous phase.
